What was measured:
Type in all cases: cell-based, Homo sapiens
hMC4R/TM4 hMC2R [1] = test: […]-NDP-MSH displacement on transfected cells; details: read-out: THIQ Ki; whole HEK293 cells, MEM with 0.2% BSA, 1 h
hMC4R/TM2 hMC2R [2] = test: […]-NDP-MSH displacement on transfected cells; details: read-out: THIQ Ki; whole HEK293 cells, MEM with 0.2% BSA, 1 h
hMC4R/TM4 hMC2R [3] = test: cAMP accumulation; details: read-out: THIQ (EC50 (nM)); HEK293 cells, 1 h, 37°C, 1 mM IBMX; agonist
Summary of the method: (§1)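 HEK293 cells stably expressing FLAG-tagged hMC4R chimeras, with one TM swapped for the homologous hMC2R segment, were selected with G418. Cells were incubated in EBSS with test compound (10−10–10−6 M) and 10−3 M IBMX for 1 h at 37°C. The reaction was stopped with ice-cold ethanol and the supernatant dried under nitrogen at 55°C. Duplicate wells, three separate experiments; sigmoid variable-slope fit.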

hMC4R/TM5 hMC2R [4] = test: […]-NDP-MSH displacement on transfected cells; details: read-out: THIQ Ki; whole HEK293 cells, MEM with 0.2% BSA, 1 h
hMC4R/TM5 hMC2R [5] = test: cAMP accumulation; details: read-out: THIQ (EC50 (nM)); HEK293 cells, 1 h, 37°C, 1 mM IBMX; agonist
Summary of the method: as §1

hMC4R/TM6 hMC2R [6] = test: […]-NDP-MSH displacement on transfected cells; details: read-out: THIQ Ki; whole HEK293 cells, MEM with 0.2% BSA, 1 h
hMC4R/TM2 hMC2R [7] = test: cAMP accumulation; details: read-out: THIQ (EC50 (nM)); HEK293 cells, 1 h, 37°C, 1 mM IBMX; agonist
Summary of the method: as §1

hMC4R/TM6 hMC2R [8] = test: cAMP accumulation; details: read-out: THIQ (EC50 (nM)); HEK293 cells, 1 h, 37°C, 1 mM IBMX; agonist
Summary of the method: as §1

hMC4R/TM3 hMC2R [9] = test: cAMP accumulation; details: read-out: THIQ (EC50 (nM)); HEK293 cells, 1 h, 37°C, 1 mM IBMX; agonist
Summary of the method: as §1

hMC4R/TM3 hMC2R [10] = test: […]-NDP-MSH displacement on transfected cells; details: read-out: THIQ Ki; whole HEK293 cells, MEM with 0.2% BSA, 1 h

EC50 (hMC4R/TM4 hMC2R [3]): 3.5 ± 0.3 nM | EC50 (hMC4R/TM5 hMC2R [5]): 3.9 ± 0.4 nM | EC50 (hMC4R/TM2 hMC2R [7]): 3.1 ± 0.3 nM | EC50 (hMC4R/TM6 hMC2R [8]): 2.8 ± 0.6 nM | EC50 (hMC4R/TM3 hMC2R [9]): 91 ± 6.2 nM
Compound: O=C(N[C@H](Cc1ccc(Cl)cc1)C(=O)N1CCC(Cn2cncn2)(C2CCCCC2)CC1)[C@H]1Cc2ccccc2CN1 [THIQ, N-(3R)-1 4-tetrahydroisoquinolinium-3-ylcarbonyl-(1R)-1-(4-chlorobenzyl)-2-4-cyclohexyl-4-(1H-1,2,4-triazol-1-ylmethyl)piperidin-1-yl-2-oxoethylamine]
Ki (hMC4R/TM4 hMC2R [1]): 7.2 ± 2.3 nM | Ki (hMC4R/TM2 hMC2R [2]): 6.2 ± 0.2 nM | Ki (hMC4R/TM5 hMC2R [4]): 6.7 ± 3.4 nM | Ki (hMC4R/TM6 hMC2R [6]): 5.3 ± 0.2 nM | Ki (hMC4R/TM3 hMC2R [10]): 76.2 ± 17.3 nM

Source: PMC3216638 (Regulatory peptides, 2009)
